# Where “and” joins values, the source holds several entries; their conditions need not be identical. Identical values can stand only once.
# Columns and labels:
# [1] = target: Phosphatidylinositol 4,5-bisphosphate 3-kinase catalytic subunit gamma isoform (Homo sapiens, UniProt P48736); test: Inhibition of human full length p110gamma using PIP2 as substrate after 30 mins in presence of ATP at 2xKm concentration by TR-FRET assay
# [2] = Clearance in human hepatocytes at 1 uM measured up to 250 mins by UHPLC-HRMS analysis; assay type: ADME, cell-based, Hepatocyte; settings: 250 min, 1 µM
# Cytochrome P450 3A4 = Cytochrome P450 3A4 (Homo sapiens, UniProt P08684); test: Inhibition of human CYP3A4; assay type: ADME
# Sequence of Cytochrome P450 3A4 (P08684 whole entry): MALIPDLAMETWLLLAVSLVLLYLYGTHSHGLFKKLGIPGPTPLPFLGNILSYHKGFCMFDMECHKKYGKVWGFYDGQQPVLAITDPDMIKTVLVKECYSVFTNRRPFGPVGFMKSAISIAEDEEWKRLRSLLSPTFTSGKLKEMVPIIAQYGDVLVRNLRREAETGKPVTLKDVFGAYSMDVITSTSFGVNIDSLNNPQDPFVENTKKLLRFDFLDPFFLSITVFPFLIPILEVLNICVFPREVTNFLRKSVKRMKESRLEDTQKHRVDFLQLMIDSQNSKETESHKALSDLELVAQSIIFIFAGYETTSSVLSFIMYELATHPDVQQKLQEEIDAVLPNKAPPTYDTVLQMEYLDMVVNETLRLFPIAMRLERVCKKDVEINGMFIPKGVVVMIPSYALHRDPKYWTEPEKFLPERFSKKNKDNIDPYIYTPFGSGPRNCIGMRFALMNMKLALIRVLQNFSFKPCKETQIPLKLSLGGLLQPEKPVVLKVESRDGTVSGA
# [3] = Dissociation constant, acidic pKa of compound; assay type: physicochemical
# [4] = target: PI3-kinase p110-delta/p85-alpha (Homo sapiens, UniProt O00329); test: Inhibition of human p110delta catalytic subunit/p85alpha using PIP2 as substrate after 30 mins in presence of ATP at 2xKm concentration by TR-FRET assay; assay type: protein-complex assay
# Sequence of PI3-kinase p110-delta/p85-alpha (P27986 whole entry, canonical isoform): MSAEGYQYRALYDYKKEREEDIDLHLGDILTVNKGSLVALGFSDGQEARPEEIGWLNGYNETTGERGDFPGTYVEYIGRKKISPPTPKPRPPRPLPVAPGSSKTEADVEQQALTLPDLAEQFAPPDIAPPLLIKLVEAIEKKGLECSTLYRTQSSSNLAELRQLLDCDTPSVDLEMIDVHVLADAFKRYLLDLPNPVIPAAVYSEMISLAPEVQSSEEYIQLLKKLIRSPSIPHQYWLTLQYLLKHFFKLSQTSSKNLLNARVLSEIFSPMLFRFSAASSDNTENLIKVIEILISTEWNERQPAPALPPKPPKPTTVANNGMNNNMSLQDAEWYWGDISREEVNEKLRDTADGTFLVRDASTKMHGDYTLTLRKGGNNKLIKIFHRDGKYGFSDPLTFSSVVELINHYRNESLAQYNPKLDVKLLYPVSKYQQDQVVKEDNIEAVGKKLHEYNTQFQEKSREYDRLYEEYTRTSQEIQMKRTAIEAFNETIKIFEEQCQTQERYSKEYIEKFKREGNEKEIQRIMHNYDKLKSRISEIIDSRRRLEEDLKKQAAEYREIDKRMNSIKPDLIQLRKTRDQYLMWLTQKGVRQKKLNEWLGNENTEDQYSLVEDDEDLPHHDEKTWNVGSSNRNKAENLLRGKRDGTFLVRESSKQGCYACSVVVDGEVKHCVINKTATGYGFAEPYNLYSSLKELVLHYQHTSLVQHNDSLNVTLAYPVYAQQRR
# Sequence of PI3-kinase p110-delta/p85-alpha (O00329 whole entry, canonical isoform): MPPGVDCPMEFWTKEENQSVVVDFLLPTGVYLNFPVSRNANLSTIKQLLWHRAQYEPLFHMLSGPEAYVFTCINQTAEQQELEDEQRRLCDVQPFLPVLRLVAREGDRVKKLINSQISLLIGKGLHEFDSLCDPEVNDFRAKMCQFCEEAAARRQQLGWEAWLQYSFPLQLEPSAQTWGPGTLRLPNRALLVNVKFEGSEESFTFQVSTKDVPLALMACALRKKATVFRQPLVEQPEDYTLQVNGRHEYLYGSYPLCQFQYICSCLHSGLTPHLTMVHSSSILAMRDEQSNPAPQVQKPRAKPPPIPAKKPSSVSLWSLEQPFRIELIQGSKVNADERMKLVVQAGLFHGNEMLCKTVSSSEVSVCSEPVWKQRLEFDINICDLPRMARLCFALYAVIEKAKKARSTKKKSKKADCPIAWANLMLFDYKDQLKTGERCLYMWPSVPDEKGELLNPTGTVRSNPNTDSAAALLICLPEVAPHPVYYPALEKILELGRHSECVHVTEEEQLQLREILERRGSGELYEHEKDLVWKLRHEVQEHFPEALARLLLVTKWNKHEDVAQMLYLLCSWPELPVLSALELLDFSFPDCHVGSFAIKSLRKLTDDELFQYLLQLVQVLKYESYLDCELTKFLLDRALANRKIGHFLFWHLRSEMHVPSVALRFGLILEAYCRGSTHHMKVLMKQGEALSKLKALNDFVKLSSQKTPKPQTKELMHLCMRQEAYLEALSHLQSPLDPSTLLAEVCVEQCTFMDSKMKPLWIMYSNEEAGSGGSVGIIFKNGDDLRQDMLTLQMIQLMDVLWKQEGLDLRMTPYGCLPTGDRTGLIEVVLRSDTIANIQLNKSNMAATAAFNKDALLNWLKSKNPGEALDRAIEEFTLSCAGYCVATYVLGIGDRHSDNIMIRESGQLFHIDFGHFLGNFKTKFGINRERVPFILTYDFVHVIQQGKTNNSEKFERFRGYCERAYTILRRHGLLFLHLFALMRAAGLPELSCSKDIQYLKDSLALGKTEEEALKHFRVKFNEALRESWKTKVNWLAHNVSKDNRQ
# Summary of the method: (§1)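 Class I PI3K isoforms assayed in vitro for kinase inhibition with ATP at 2Km steady-state concentration; IC50 values averaged over at least 2 determinations.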
# [5] = target: PI3-kinase p110-alpha/p85-alpha (Homo sapiens, UniProt P42336); test: Inhibition of human full length p110alpha/p85alpha using PIP2 as substrate after 30 mins in presence of ATP at 2xKm concentration by TR-FRET assay; assay type: protein-complex assay; summary of the method: as §1
# PI3K p110 beta/p85 alpha = PI3K p110 beta/p85 alpha (Homo sapiens, UniProt P42338); test: Inhibition of recombinant human full-length N-terminal His6-tagged p110beta/human recombinant full-length untagged p85alpha expressed in baculovirus infected Sf21 insect cells using PIP2 as substrate after 30 mins in presence of ATP at 2xKm concentration by TR-FRET assay; summary of the method: as §1
# Sequence of PI3K p110 beta/p85 alpha (P27986 whole entry): as the sequence (P27986 whole entry, canonical isoform) above
# Sequence of PI3K p110 beta/p85 alpha (P42338 whole entry): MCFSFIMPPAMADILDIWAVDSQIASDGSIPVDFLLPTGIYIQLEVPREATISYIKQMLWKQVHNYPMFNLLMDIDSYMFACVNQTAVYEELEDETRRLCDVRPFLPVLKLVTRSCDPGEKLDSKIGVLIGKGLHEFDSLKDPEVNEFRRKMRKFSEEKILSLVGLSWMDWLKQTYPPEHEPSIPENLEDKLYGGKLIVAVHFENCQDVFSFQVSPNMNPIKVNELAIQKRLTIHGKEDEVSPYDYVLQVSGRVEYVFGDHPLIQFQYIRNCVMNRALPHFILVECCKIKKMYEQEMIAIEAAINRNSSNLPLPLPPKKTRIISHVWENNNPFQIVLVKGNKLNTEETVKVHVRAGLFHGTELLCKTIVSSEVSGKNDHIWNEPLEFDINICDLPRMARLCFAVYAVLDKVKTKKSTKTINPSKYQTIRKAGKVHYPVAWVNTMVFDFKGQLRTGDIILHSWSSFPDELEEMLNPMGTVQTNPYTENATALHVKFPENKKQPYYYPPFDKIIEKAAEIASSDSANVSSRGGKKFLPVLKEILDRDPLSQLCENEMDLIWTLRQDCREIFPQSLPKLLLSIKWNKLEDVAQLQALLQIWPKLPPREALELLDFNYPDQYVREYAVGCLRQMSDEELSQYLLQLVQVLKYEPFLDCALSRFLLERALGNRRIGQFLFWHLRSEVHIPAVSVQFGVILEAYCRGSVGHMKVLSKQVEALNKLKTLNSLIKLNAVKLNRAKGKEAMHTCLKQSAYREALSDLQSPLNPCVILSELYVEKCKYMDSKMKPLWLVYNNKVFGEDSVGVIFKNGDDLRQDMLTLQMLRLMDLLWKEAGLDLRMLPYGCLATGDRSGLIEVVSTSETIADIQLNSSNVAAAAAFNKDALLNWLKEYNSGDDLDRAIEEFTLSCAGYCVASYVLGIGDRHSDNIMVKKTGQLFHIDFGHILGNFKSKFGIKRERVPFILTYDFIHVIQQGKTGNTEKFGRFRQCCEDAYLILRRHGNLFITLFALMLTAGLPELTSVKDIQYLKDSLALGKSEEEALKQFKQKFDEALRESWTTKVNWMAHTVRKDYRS
# [6] = Apparent permeability across basolateral to apical side in human Caco2 cells at 10 uM after 1 to 2 hrs by LC/MS/MS analysis; assay type: ADME, cell-based; settings: Caco-2
# [7] = target: T1, Phosphatidylinositol 4,5-bisphosphate 3-kinase catalytic subunit beta isoform (Homo sapiens, UniProt P42338); test: Inhibition of PI3Kbeta in PTEN-deficient human LNCaP C4-2 cells assessed as reduction in AKT phosphorylation at Ser473 residue after 2 hrs by mesoscale assay; assay type: cell-based
# T1 sequence (P42338 whole entry, canonical isoform): as the sequence (P42338 whole entry) above
# Summary of the method: (§2)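 Cellular readout: pAKT1 Ser473 normalized to total AKT1, expressed as units pAKT1 Ser473 per nanogram total AKT1; cells treated under serum-free conditions.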
# [8] = target: Voltage-gated inwardly rectifying potassium channel KCNH2 (Homo sapiens, UniProt Q12809); test: Inhibition of human ERG
# Summary of the method: (§3)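 Binding-assay format used to measure inhibition of major human CYP450 enzymes and hERG.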
# [9] = target: T1, Phosphatidylinositol 4,5-bisphosphate 3-kinase catalytic subunit beta isoform; test: Inhibition of PI3Kbeta in PTEN-deficient human ZR-75-1 cells assessed as reduction in AKT phosphorylation at Ser473 residue after 2 hrs by mesoscale assay; assay type: cell-based; summary of the method: as §2
# [10] = target: T1, Phosphatidylinositol 4,5-bisphosphate 3-kinase catalytic subunit beta isoform; test: Inhibition of PI3Kbeta in PTEN-deficient human MDA-MB-415 cells assessed as reduction in AKT phosphorylation at Ser473 residue after 2 hrs by mesoscale assay; assay type: cell-based; summary of the method: as §2
# [11] = Volume of distribution at steady state in rhesus monkey at 1 mg/kg administered as iv infusion for 30 mins and measured after 24 hrs by ESI-LC/MS/MS analysis; assay type: ADME, organism-based, Macaca mulatta; settings: in vivo, read-out: Vdss
# [12] = Oral bioavailability in Sprague-Dawley rat at 5 mg/kg dosed via gavage after 24 hrs by ESI-LC/MS/MS analysis; assay type: ADME, organism-based; settings: in vivo
# [13] = Protein binding in Beagle dog plasma at 1 mg/kg administered as iv infusion for 30 mins and measured after 24 hrs by ESI-LC/MS/MS analysis; assay type: ADME, organism-based, Canis lupus familiaris; settings: read-out: PPB (converted)
# [14] = Protein binding in rhesus monkey plasma at 1 mg/kg administered as iv infusion for 30 mins and measured after 24 hrs by ESI-LC/MS/MS analysis; assay type: ADME, organism-based, Macaca mulatta; settings: read-out: PPB (converted)
# [15] = target: T1, Phosphatidylinositol 4,5-bisphosphate 3-kinase catalytic subunit beta isoform; test: Inhibition of PI3Kbeta in PTEN-deficient human PC3 cells assessed as reduction in AKT phosphorylation at Ser473 residue after 2 hrs by mesoscale assay; assay type: cell-based, PC-3; summary of the method: as §2
# [16] = Genotoxicity in Salmonella typhimurium by Ames test; assay type: toxicity; settings: salmonella enterica subsp. enterica serovar typhimurium
# [17] = Clearance in cynomolgus monkey at 1 mg/kg administered as iv infusion for 30 mins and measured after 24 hrs by ESI-LC/MS/MS analysis; assay type: ADME, organism-based, Macaca fascicularis; settings: in vivo
# [18] = Protein binding in Sprague-Dawley rat plasma at 1 mg/kg administered as iv infusion for 30 mins and measured after 24 hrs by ESI-LC/MS/MS analysis; assay type: ADME, organism-based; settings: read-out: PPB (converted)
# [19] = Oral bioavailability in cynomolgus monkey at 5 mg/kg dosed via gavage after 24 hrs by ESI-LC/MS/MS analysis; assay type: ADME, organism-based, Macaca fascicularis; settings: in vivo
# [20] = Protein binding in cynomolgus monkey plasma at 1 mg/kg administered as iv infusion for 30 mins and measured after 24 hrs by ESI-LC/MS/MS analysis; assay type: ADME, organism-based, Macaca fascicularis; settings: read-out: PPB (converted)
# [21] = Volume of distribution at steady state in cynomolgus monkey at 1 mg/kg administered as iv infusion for 30 mins and measured after 24 hrs by ESI-LC/MS/MS analysis; assay type: ADME, organism-based, Macaca fascicularis; settings: in vivo, read-out: Vdss
# CYP450 = CYP450 (Homo sapiens, UniProt P04798+P05177+P05181+P08684+P10632+P10635+P11509+P11712+P13584+P20813+P20815+P20853+P24462+P24903+P33260+P33261+P51589+P78329+P98187+Q02928+Q08477+Q16678+Q16696+Q5TCH4+Q6VVX0+Q7Z449+Q8TAV3+Q96SQ9+Q9HB55); test: Inhibition of human CYP450; assay type: ADME, protein assay; summary of the method: as §3
# [22] = target: T1, Phosphatidylinositol 4,5-bisphosphate 3-kinase catalytic subunit beta isoform; test: Inhibition of PI3Kbeta in PTEN-deficient human LNCAP cells assessed as reduction in AKT phosphorylation at Ser473 residue after 2 hrs by mesoscale assay; assay type: cell-based; summary of the method: as §2
# [23] = Apparent permeability across apical to basolateral side in human Caco2 cells at 10 uM after 1 to 2 hrs by LC/MS/MS analysis; assay type: ADME, cell-based; settings: Caco-2
# Sequence of Phosphatidylinositol 4,5-bisphosphate 3-kinase catalytic subunit gamma isoform (P48736 whole entry, canonical isoform): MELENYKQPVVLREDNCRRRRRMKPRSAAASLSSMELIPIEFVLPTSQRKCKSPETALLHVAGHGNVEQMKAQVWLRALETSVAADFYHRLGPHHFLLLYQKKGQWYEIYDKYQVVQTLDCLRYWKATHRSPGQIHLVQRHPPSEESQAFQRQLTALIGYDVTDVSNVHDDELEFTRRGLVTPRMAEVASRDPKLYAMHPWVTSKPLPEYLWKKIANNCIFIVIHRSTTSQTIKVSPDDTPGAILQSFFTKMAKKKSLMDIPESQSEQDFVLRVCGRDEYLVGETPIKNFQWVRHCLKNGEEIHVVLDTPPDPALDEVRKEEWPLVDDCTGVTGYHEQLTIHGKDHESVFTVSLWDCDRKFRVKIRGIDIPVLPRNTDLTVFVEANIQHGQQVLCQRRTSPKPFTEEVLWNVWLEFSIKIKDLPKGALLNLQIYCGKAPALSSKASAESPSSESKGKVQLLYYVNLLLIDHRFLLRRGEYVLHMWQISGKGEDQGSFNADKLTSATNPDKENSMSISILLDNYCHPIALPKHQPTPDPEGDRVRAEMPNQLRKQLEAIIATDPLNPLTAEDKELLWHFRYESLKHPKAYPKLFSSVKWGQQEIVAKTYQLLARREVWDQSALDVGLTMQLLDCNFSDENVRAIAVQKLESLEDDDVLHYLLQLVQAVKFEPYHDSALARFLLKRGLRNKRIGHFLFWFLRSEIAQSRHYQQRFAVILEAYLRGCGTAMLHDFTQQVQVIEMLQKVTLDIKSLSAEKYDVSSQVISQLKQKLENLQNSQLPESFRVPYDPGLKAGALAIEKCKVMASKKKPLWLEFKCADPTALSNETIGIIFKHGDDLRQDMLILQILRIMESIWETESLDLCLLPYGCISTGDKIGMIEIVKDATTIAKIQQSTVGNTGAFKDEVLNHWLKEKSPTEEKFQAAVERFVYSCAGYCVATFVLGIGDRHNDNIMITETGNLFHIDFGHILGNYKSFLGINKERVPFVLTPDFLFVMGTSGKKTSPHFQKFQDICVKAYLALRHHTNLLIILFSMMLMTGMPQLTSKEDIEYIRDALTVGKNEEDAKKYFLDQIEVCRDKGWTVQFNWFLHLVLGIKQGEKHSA
IC50 [1] [µM],IC50 [4],IC50 [5] [µM],SMILES,further results
> 10,,,Cc1nc2c(-c3nnc[nH]3)cc(-c3ccncc3)cc2n1-c1ccnc2c(F)ccc(F)c12,CLH [2]: 4 mL/min/kg and 10.2 mL/min/kg; IC50 (Cytochrome P450 3A4): 1 µM; pKa [3]: 5.3
> 10,2.59 µM,6.84,Cc1cc(-c2cc(-c3nnc[nH]3)c3nc(C)n(-c4ccnc5c(F)ccc(F)c45)c3c2)cc(N)n1,
9.42,0.402 µM,0.68,Cc1nc2c(-c3nnc[nH]3)cc(-c3ccnc(C(F)F)c3)cc2n1-c1ccnc2c(F)ccc(F)c12,
> 10,0.302 µM,1.5,Cc1nc2c(-c3nnc[nH]3)cc(-c3cc(N)ncc3F)cc2n1-c1ccnc2c(F)ccc(F)c12,
6,0.036 µM,0.45,C[C@@H](Nc1cc(F)cc(F)c1)c1cc(C(=O)N(C)C)cc2c(=O)cc(N3CCOCC3)oc12 [AZD-8186],
> 10,0.3 µM and 0.122 µM and 1.11 µM,,Cc1cc(-c2cc(-c3nnc[nH]3)c3nc(C)n(-c4ccnc5c(F)ccc(F)c45)c3c2)ccn1,IC50 (Cytochrome P450 3A4): 19 µM; pKa [3]: 5.9
> 10,1.66 µM,2.52,Cc1nc2c(-c3nnc[nH]3)cc(-c3c(F)cnc(N)c3F)cc2n1-c1ccnc2c(F)ccc(F)c12,
> 10,0.5 µM,7.6,Cc1cc(C(C)Nc2ccccc2)c2nc(N3CCOCC3)cc(=O)n2c1 (stereo unspecified),
5.3,0.1 µM,0.35,Clc1cccc2c(-n3cnc4c(-c5ncn[nH]5)cc(-c5ccncc5)cc43)ccnc12,
> 10,1.14 µM,1.27,Cc1cc(-c2cc(-c3nnc[nH]3)c3nc(C)n(-c4ccnc5c(F)ccc(F)c45)c3c2)ncn1,
> 10,> 10 µM,> 10,Cc1c(-c2cc(-c3nnc[nH]3)c3nc(C)n(-c4ccnc5c(F)ccc(F)c45)c3c2)ccnc1N,IC50 (PI3K p110 beta/p85 alpha): 2.86 µM
,,,Cc1nc2c(-c3nnc[nH]3)cc(-c3ccnc(N)c3F)cc2n1-c1ccnc2c(F)ccc(F)c12,Papp B→A at 10 µM [6]: 31 ×10⁻⁶ cm/s; EC50 [7]: 0.015 µM; IC50 [8]: > 25 µM; EC50 [9]: 0.006 µM; EC50 [10]: 0.012 µM; Vd [11]: 0.6 L/kg; bioavailability [12]: 60%; fraction unbound at 24 h [13]: 0.08; fraction unbound at 24 h [14]: 0.07; EC50 [15]: 0.009 µM; Activity [16]: Non-Toxic; clearance [17]: 2.17 mL/min/kg; fraction unbound at 24 h [18]: 0.19; bioavailability [19]: 64%; fraction unbound at 24 h [20]: 0.06; Vd [21]: 0.5 L/kg; IC50 (Cytochrome P450 3A4): > 25 µM; IC50 (CYP450): > 25 µM; pKa [3]: 4.8; EC50 [22]: 0.053 µM
0.35,0.012 µM,0.06,Clc1cccc2c(-n3cnc4c(-c5nnc[nH]5)cc(N5CCOCC5)cc43)ccnc12,
> 10,,,Cc1nc2c(-c3nnc[nH]3)cc(-c3ccnc(N)c3)cc2n1-c1ccnc2c(F)ccc(F)c12,Papp B→A at 10 µM [6]: 18 ×10⁻⁶ cm/s; Papp A→B at 10 µM [23]: 1.7 ×10⁻⁶ cm/s; IC50 (Cytochrome P450 3A4): > 25 µM; pKa [3]: 6.1
> 10,0.297 µM,0.89,Cc1nc2c(-c3nnc[nH]3)cc(-c3ccnc(N)c3Cl)cc2n1-c1ccnc2c(F)ccc(F)c12,
6.27,0.052 µM,0.075,Cc1nc2c(-c3nnc[nH]3)cc(-c3ccnc(Cl)c3)cc2n1-c1ccnc2c(F)ccc(F)c12,
2.72,0.035 µM,0.055,Cc1nccc(-c2cc(-c3nnc[nH]3)c3nc(C)n(-c4ccnc5c(F)ccc(F)c45)c3c2)n1,
> 10,> 10 µM,> 10,CNc1nccc(-c2cc(-c3nnc[nH]3)c3nc(C)n(-c4ccnc5c(F)ccc(F)c45)c3c2)c1F,

# From ChEMBL document CHEMBL4616704, “Discovery of an Atropisomeric PI3Kβ Selective Inhibitor through Optimization of the Hinge Binding Motif” (ACS Med Chem Lett, 2020)
